Measured values taken from ChEMBL document CHEMBL1132160, “Structure-antiviral activity relationship in the series of pyrimidine and purine N-[2-(2-phosphonomethoxy)ethyl] nucleotide analogues. 1. Derivatives substituted at the carbon atoms of the base” (J Med Chem, 1999).
Converted amounts (≈) assume the structure as drawn.

Tests used:
[1] = test system: Human immunodeficiency virus 1; assay: Inhibitory activity of compound against human immunodeficiency virus type 1 (HIV-1) induced cytopathogenicity in MT-4 cells; format: functional, organism-based; conditions: Human immunodeficiency virus 1, MT4
In short: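 Human MT-4 cells (~4 × 10⁵ cells/mL) were infected with 100 CCID50 of HIV-1 (IIIB)/mL and seeded into wells containing compound dilutions. After 5 days at 37 °C, viable cells were counted by trypan blue exclusion in a blood cell counting chamber.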

E6SM [2] = assay: Inhibitory activity against herpes simplex virus type 2 (HSV-2) Lyons strain.; format: functional, cell-based, Homo sapiens
In short: (§1)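 Confluent E6SM cell cultures were inoculated with 100 CCID50 of virus and allowed 1 h for adsorption. Residual virus was then removed, and the cells were incubated with test compound at 400, 200, 100, ... μg/mL. Viral cytopathicity was scored once it reached completion in untreated infected controls.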

Cytomegalovirus [3] = assay: Inhibitory activity against cytomegalovirus (CMV) Davis strain; format: functional, organism-based; conditions: Human betaherpesvirus 5
In short: (§2)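 HEL cell cultures, grown to confluence, received 100 CCID50 of virus. After 1 h adsorption, the inoculum was removed and the cultures were incubated with serial concentrations of compound (400, 200, 100, ... μg/mL).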

Human alphaherpesvirus 1 [4] = assay: Inhibitory activity against herpes simplex virus type 1 thymidine kinase (HSV-1 TK-) VMW 1837 strain.
Cytomegalovirus [5] = assay: Inhibitory activity against cytomegalovirus (CMV) AD 169 strain; format: functional, organism-based; conditions: Human betaherpesvirus 5; in short: as §2
Human alphaherpesvirus 1 [6] = assay: Iactivity against herpes simplex virus type 1 (HSV-1) McIntyre strain.; format: functional, organism-based; in short: as §1
[7] = test system: Human immunodeficiency virus 2; assay: Inhibitory activity against human immunodeficiency virus type 2 (HIV-2) induced cytopathogenicity in MT-4 cells; format: functional, organism-based; conditions: Human immunodeficiency virus 2, MT4
Human alphaherpesvirus 1 [8] = assay: Inhibitory activity against herpes simplex virus type 1 (HSV-1) KOS strain.; format: functional, organism-based; in short: as §1
Human alphaherpesvirus 2 [9] = assay: Inhibitory activity against herpes simplex virus type 2 (HSV-2) 196 strain.; format: functional, organism-based; in short: as §1
Human alphaherpesvirus 2 [10] = assay: Inhibitory activity against herpes simplex virus type 2 (HSV-2) G strain.; format: functional, organism-based; in short: as §1
[11] = Inhibitory activity against murine sarcoma virus induced transformation of murine C3H/3T3 embryo fibroblasts; format: functional, Mus musculus
In short: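 Murine C3H/3T3 embryo fibroblasts were seeded at 5 × 10⁵ cells/mL. After 24 h they were infected with 80 focus-forming units of MSV for 90–120 min at 37 °C. The medium was then replaced with fresh medium containing various compound concentrations, and transformation was examined microscopically after 6 days.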

Human alphaherpesvirus 1 [12] = assay: Inhibitory activity against herpes simplex virus type 1 (HSV-1) F strain; format: functional, organism-based; in short: as §1
Human alphaherpesvirus 1 [13] = assay: Inhibitory activity against herpes simplex virus type 1 (HSV-1) McIntyre strain; format: functional, organism-based; in short: as §1
Human alphaherpesvirus 2 [14] = assay: Inhibitory activity against herpes simplex virus type 2 (HSV-2) Lyons strain; format: functional, organism-based; in short: as §1
[15] = Inhibitory activity against herpes simplex virus type 2 (HSV-2) 196 strain; format: functional; in short: as §1
HEL = assay: Compound was evaluated for inhibitory activity against varicella zoster virus thymidine kinase (VZV TK-) 07/1 strain; NA=not active; format: functional, cell-based, Homo sapiens
[16] = test system: Human immunodeficiency virus 1; assay: Inhibition of human immunodeficiency virus type 1 (HIV-1) induced cytopathogenicity in CEM cells; format: functional, organism-based; conditions: Human immunodeficiency virus 1, CCRF-CEM
In short: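 CEM cells (~3 × 10⁵ cells/mL) were infected with 100 CCID50 of HIV-1 (IIIB)/mL and plated with dilutions of compound. After 4 days at 37 °C, giant cell formation was assessed microscopically.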

Human alphaherpesvirus 1 [17] = assay: Inhibitory activity against herpes simplex virus type 1 (HSV-1) KOS strain; format: functional, organism-based; in short: as §1
[18] = test system: Human immunodeficiency virus 2; assay: Inhibition of human immunodeficiency virus type 2 (HIV-2) induced cytopathogenicity in CEM cells; format: functional, organism-based; conditions: Human immunodeficiency virus 2, CCRF-CEM
Vaccinia virus [19] = assay: Inhibitory activity against vaccinia virus (VV); format: functional, organism-based; conditions: Orthopoxvirus vaccinia
In short: (§3)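 Confluent E6SM cell cultures were inoculated with 100 CCID50 of virus and left for 1 h adsorption, then residual virus was removed. Cultures were incubated with test compound at serial concentrations (400, 200, 100, ... μg/mL). Virus-induced cytopathicity was scored once it reached completion in untreated infected control cultures.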

Human alphaherpesvirus 1 [20] = assay: Inhibition of herpes simplex virus type 1 (HSV-1) F strain; format: functional, organism-based; in short: as §1
Human alphaherpesvirus 2 [21] = assay: Inhibitory activity against herpes simplex virus type 2 (HSV-2) G strain; format: functional, organism-based; in short: as §1
Vaccinia virus [22] = assay: Inhibitory activity against vaccinia virus (VV).; format: functional, organism-based, Orthopoxvirus vaccinia; in short: as §3
E6SM [23] = assay: Compound was evaluated for inhibitory activity against herpes simplex virus type 1 thymidine kinase (HSV-1 TK-) B2006 strain; NA=not active; format: functional, cell-based, Homo sapiens; in short: as §1

Structure (SMILES) | EC50 [1] [µg/mL] | EC50 (E6SM [2]) | EC50 (Cytomegalovirus [3]) [µg/mL] | EC50 (Human alphaherpesvirus 1 [4]) | EC50 (Cytomegalovirus [5]) [µg/mL] | EC50 (Human alphaherpesvirus 1 [6]) | EC50 [7] [µg/mL] | EC50 (Human alphaherpesvirus 1 [8]) | EC50 (Human alphaherpesvirus 2 [9]) | EC50 (Human alphaherpesvirus 2 [10]) | EC50 [11] [µg/mL] | EC50 (Human alphaherpesvirus 1 [12]) | EC50 (Human alphaherpesvirus 1 [13]) [µg/mL] | EC50 (Human alphaherpesvirus 2 [14]) [µg/mL] | EC50 [15] [µg/mL] | EC50 (Human alphaherpesvirus 1 [17]) [µg/mL] | EC50 (Vaccinia virus [19]) [µg/mL] | EC50 (Human alphaherpesvirus 1 [20]) [µg/mL] | EC50 (Human alphaherpesvirus 2 [21]) [µg/mL] | EC50 (Vaccinia virus [22]) | further results
Nc1cnn(CCOCP(=O)(O)O)c(=O)n1 | > 100 | Not Active | > 100 | Not Active | > 100 | Not Active | > 100 | Not Active | Not Active | Not Active | > 100 | Not Active |  |  |  |  |  |  |  |  | 
Nc1nc(O)c2c(ncn2CCOCP(=O)(O)O)n1 |  |  | > 50 |  | > 50 |  |  |  |  |  | 96 (≈ 332 µM) |  | 150 (≈ 519 µM) | > 400 | 200 (≈ 692 µM) | 300 (≈ 1040 µM) | > 400 | 200 (≈ 692 µM) | 300 (≈ 1040 µM) |  | EC50 (HEL): Not Active; EC50 [16]: > 100 µg/mL; EC50 [18]: > 100 µg/mL
CC(C)OP(=O)(COCCn1cnc2c(Cl)nc(N)nc21)OC(C)C | > 100 | Not Active | 10 (≈ 25.5 µM) | Not Active | 40 (≈ 102 µM) | Not Active | > 100 | Not Active | Not Active | Not Active | > 100 | Not Active |  |  |  |  |  |  |  | Not Active | 
CSc1ncnc2c1ncn2CCOCP(=O)(O)O | > 200 | Not Active | > 400 | Not Active | > 400 | Not Active | > 400 | Not Active | Not Active | Not Active | > 200 | Not Active |  |  |  |  |  |  |  | Not Active | EC50 (E6SM [23]): Not Active
Nc1ncnc2c1ccn2CCOCP(=O)(O)O | 7.56 (≈ 27.8 µM) |  | > 50 |  | > 50 |  | 8.27 (≈ 30.4 µM) |  |  |  | 4.1 (≈ 15.1 µM) |  | 100 (≈ 367 µM) | 100 (≈ 367 µM) | 200 (≈ 735 µM) | 200 (≈ 735 µM) | 150 (≈ 551 µM) | 150 (≈ 551 µM) | 70 (≈ 257 µM) |  | EC50 (HEL): Not Active; EC50 [16]: 4 µg/mL (≈ 14.7 µM); EC50 [18]: 2.5 µg/mL (≈ 9.18 µM)
CC(C)OP(=O)(COCCn1cnc2c(N)nc(Cl)nc21)OC(C)C | > 20 | Not Active | 0.7 (≈ 1.79 µM) | Not Active | 0.65 (≈ 1.66 µM) | Not Active |  | Not Active | Not Active | Not Active | > 100 | Not Active |  |  |  |  |  |  |  | Not Active | EC50 (HEL): Not Active
Nc1ccn(CCOCP(=O)(O)O)c(=O)c1 | > 100 | Not Active | > 100 | Not Active | 100 (≈ 403 µM) | Not Active | > 100 | Not Active | Not Active | Not Active | > 100 | Not Active |  |  |  |  | > 40 |  |  |  | 
Nc1nccc(OCCOCP(=O)(O)O)n1 | > 100 |  | > 100 |  | > 100 |  | > 100 |  |  |  | 2.33 (≈ 9.35 µM) |  | 300 (≈ 1200 µM) | 300 (≈ 1200 µM) | > 200 | > 200 |  | > 200 | > 200 | Not Active | 
Nc1nc(=O)ccn1CCOCP(=O)(O)O | > 100 | Not Active | > 100 | Not Active | > 100 | Not Active | > 100 |  | Not Active | Not Active | > 100 | Not Active |  |  |  | > 400 |  |  |  |  | 
CC(C)OP(=O)(COCCn1cnc2nc(N)nc(O)c21)OC(C)C |  |  | > 50 |  | > 50 |  |  |  |  |  | > 200 |  | > 200 | > 200 | > 200 | > 200 | > 200 | > 200 | > 200 |  | EC50 (HEL): Not Active; EC50 [16]: > 100 µg/mL; EC50 [18]: > 100 µg/mL
Nc1nc(Cl)nc2c1ncn2CCOCP(=O)(O)O | > 100 | Not Active | 85 (≈ 276 µM) | Not Active | 88 (≈ 286 µM) | Not Active | > 100 | Not Active | Not Active | Not Active | 18.2 (≈ 59.2 µM) | Not Active |  |  |  |  | > 40 |  |  |  | 
Nc1nccc2c1ncn2CCOCP(=O)(O)O | > 200 | Not Active | 400 (≈ 1470 µM) | Not Active | 70 (≈ 257 µM) | Not Active |  | Not Active | Not Active | Not Active | > 100 | Not Active |  |  |  |  |  |  |  | Not Active | EC50 (E6SM [23]): Not Active
Nc1ncc2ncn(CCOCP(=O)(O)O)c2n1 | 40.9 (≈ 150 µM) |  | > 100 |  | > 100 |  | 50 (≈ 183 µM) |  |  |  | 0.1 (≈ 0.366 µM) |  | 20 (≈ 73.2 µM) | 70 (≈ 256 µM) | 150 (≈ 549 µM) | 70 (≈ 256 µM) |  | 20 (≈ 73.2 µM) | 400 (≈ 1460 µM) | Not Active | 
